Data taken from ChEMBL document CHEMBL3232815, “Synthesis and anticonvulsant activity of some new pyrazolo[3,4-b]pyrazines and related heterocycles” (2014).

Experiments:
Type in all cases: functional
Conditions in all cases: route intraperitoneal
Mus musculus [1] = test: Anticonvulsant activity in Swiss Webster mouse assessed as survivors level at 10 mg/kg, ip pretreated 20 mins before PTZ challenge and measured 24 hrs post PTZ challenge relative to control
Outline: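 Male adult Swiss–Webster mice (22–30 g), 8 per group. Compounds are given ip at 10 mg/kg (0.2% in corn oil) 20 min before PTZ 75 mg/kg ip (1.5% in saline), the minimal convulsive dose. Animals are watched for 1 h after PTZ. Survivors are counted at 24 h and expressed as % survivors against the PTZ-only control. Significance is tested at p<0.05 and p<0.01.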

Mus musculus [2] = test: Anticonvulsant activity in Swiss Webster mouse assessed as PTZ-induced tonic seizures at 10 mg/kg, ip pretreated 20 mins before PTZ challenge and measured 1 hr post PTZ challenge relative to control
Outline: (§1)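 Male adult Swiss–Webster mice, 22–30 g, 12 h light/dark cycle at 25 °C, food and water ad libitum. Compound 10 mg/kg ip (0.2% in corn oil), one group per compound (8 animals), 20 min before PTZ 75 mg/kg ip (1.5% in saline). Watched 1 h for seizure onset (min) and % animals convulsing; 24 h survival noted. Phenobarbital 30 mg/kg reference; p vs PTZ group.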

Mus musculus [3] = test: Anticonvulsant activity in Swiss Webster mouse assessed as PTZ-induced clonic seizures at 10 mg/kg, ip pretreated 20 mins before PTZ challenge and measured 1 hr post PTZ challenge relative to control; outline: as §1
Mus musculus [4] = test: Anticonvulsant activity in Swiss Webster mouse assessed as survivors level at 30 mg/kg, ip pretreated 20 mins before PTZ challenge and measured 24 hrs post PTZ challenge relative to control
Outline: (§2)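 Male adult Swiss–Webster mice (22–30 g), 8 per group, with a 12 h light/dark cycle at 25 °C. The reference drug phenobarbital sodium is given at 30 mg/kg ip 20 min before PTZ 75 mg/kg ip (1.5% solution in saline). Clonic and tonic seizure onset (min) and % animals convulsing are scored over 1 h. Survivors are counted at 24 h. Comparison is with the PTZ-only group.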

Mus musculus [5] = test: Anticonvulsant activity in Swiss Webster mouse assessed as PTZ-induced tonic seizures at 30 mg/kg, ip pretreated 20 mins before PTZ challenge and measured 1 hr post PTZ challenge relative to control; outline: as §2
Mus musculus [6] = test: Anticonvulsant activity in Swiss Webster mouse assessed as PTZ-induced clonic seizures at 30 mg/kg, ip pretreated 20 mins before PTZ challenge and measured 1 hr post PTZ challenge relative to control; outline: as §2

## Cc1nn(-c2ccccc2)c2nc(-c3ccccc3)c(C(=O)NN3C(=O)CSC34CCCC4)nc12
Mus musculus [1]
  survival at 10 mg/kg: 75%
Mus musculus [2]
  Activity: 25%
Mus musculus [3]
  Activity: 100%

## COc1ccc(C2SCC(=O)N2NC(=O)c2nc3c(C)nn(-c4ccccc4)c3nc2-c2ccccc2)cc1OC (stereo not given)
Mus musculus [1]
  survival at 10 mg/kg: 100%
Mus musculus [2]
  Activity: 0%
Mus musculus [3]
  Activity: 87.5%

## Cc1nn(-c2ccccc2)c2nc(-c3ccccc3)c(C(=O)NN3C(=O)CSC3c3ccc(Cl)cc3)nc12 (stereo not given)
Mus musculus [1]
  survival at 10 mg/kg: 75%
Mus musculus [2]
  Activity: 25%
Mus musculus [3]
  Activity: 75%

## Cc1nn(-c2ccccc2)c2nc(-c3ccccc3)c(-c3nn4cc(-c5ccc(Br)cc5)nc4s3)nc12
Mus musculus [1]
  survival at 10 mg/kg: 62.5%
Mus musculus [2]
  Activity: 37.5%
Mus musculus [3]
  Activity: 87.5%

## Cc1nn(-c2ccccc2)c2nc(-c3ccccc3)c(C(=O)NN3C(=O)CSC3(C)C)nc12
Mus musculus [1]
  survival at 10 mg/kg: 25%
Mus musculus [2]
  Activity: 75%
Mus musculus [3]
  Activity: 100%

## CCC1(c2ccccc2)C(=O)N=C([O-])NC1=O.[Na+] (stereo not given) [PHENOBARBITAL SODIUM]
Mus musculus [4]
  survival at 30 mg/kg: 100%
Mus musculus [5]
  Activity: 0%
Mus musculus [6]
  Activity: 0%

## Cc1nn(-c2ccccc2)c2nc(-c3ccccc3)c(C(=O)NN3C(=O)CSC34CCCCC4)nc12
Mus musculus [1]
  survival at 10 mg/kg: 0%
Mus musculus [2]
  Activity: 100%
Mus musculus [3]
  Activity: 100%

## Cc1nn(-c2ccccc2)c2nc(-c3ccccc3)c(-c3nn4cc(-c5ccccc5)nc4s3)nc12
Mus musculus [1]
  survival at 10 mg/kg: 87.5%
Mus musculus [2]
  Activity: 12.5%
Mus musculus [3]
  Activity: 87.5%

## Cc1nn(-c2ccccc2)c2nc(-c3ccccc3)c(C(=O)NN3C(=O)CSC3c3ccc([N+](=O)[O-])cc3)nc12 (stereo not given)
Mus musculus [1]
  survival at 10 mg/kg: 75%
Mus musculus [2]
  Activity: 25%
Mus musculus [3]
  Activity: 87.5%

## Cc1nn(-c2ccccc2)c2nc(-c3ccccc3)c(C(=O)NN3C(=O)CSC3c3ccccc3)nc12 (stereo not given)
Mus musculus [1]
  survival at 10 mg/kg: 87.5%
Mus musculus [2]
  Activity: 12.5%
Mus musculus [3]
  Activity: 75%
